Test results: ChEMBL document CHEMBL5705890, “Antitumor activity of an allosteric inhibitor of centromere-associated protein-E” (Proc Natl Acad Sci U S A, 2010)

What was measured:
[1] = tested on: DLD-1; experiment: Anticancer activity against human DLD-1 cells assessed as cell growth inhibition measured after 72 hrs by DAPI staining based analysis; assay type: functional
Procedure, shortened: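 Cells seeded, DAPI-stained DNA content of fixed cells read by imaging 24 h after seeding (T0), and again after a further 72 h exposure to a range of drug concentrations (T72). T72 values were normalized to T0. Curve fits gave the concentration producing 50% growth inhibition relative to T0 and Ymax (GI50).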

[2] = tested on: SW948; experiment: Anticancer activity against human SW948 cells assessed as cell growth inhibition measured after 72 hrs by DAPI staining based analysis; assay type: functional
[3] = target: Centromere-associated protein E (Homo sapiens, UniProt Q02224, I182L); experiment: Binding affinity to human CENP-E I182L mutant assessed as inhibition constant
[4] = tested on: SK-N-AS; experiment: Anticancer activity against human SK-N-AS cells assessed as cell doubling measured for 72 hrs by DAPI staining based analysis; assay type: functional
[5] = tested on: MCF7; experiment: Antitumor activity against human MCF7 cells in xenograft model assessed as tumor growth delay at 125 mg/kg relative to control; assay type: functional
[6] = tested on: EFM-19; experiment: Anticancer activity against human EFM-19 cells assessed as cell doubling measured for 72 hrs by DAPI staining based analysis; assay type: functional
[7] = Anticancer activity against human TE 381.T cells assessed as cell growth inhibition measured after 72 hrs by DAPI staining based analysis; assay type: functional
[8] = tested on: BT-474; experiment: Anticancer activity against human BT-474 cells assessed as cell growth inhibition measured after 72 hrs by DAPI staining based analysis; assay type: functional
Procedure, shortened: (§1)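 Cells were seeded, and DNA content at 24 h after seeding (T0) was read by imaging of fixed, DAPI-stained cells. Cells were then exposed to a range of drug concentrations for a further 72 h (T72) and DNA content was read again. T72 values were normalized to T0, and GI50 was taken from curve fits as the concentration giving 50% growth inhibition relative to T0 and Ymax.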

[9] = tested on: COLO 205; experiment: Antitumor activity against human COLO 205 cells in xenograft model assessed as difference between median time to endpoint time of treated versus control group at 125 mg/kg; assay type: functional
[10] = tested on: BeWo; experiment: Anticancer activity against human BeWo cells assessed as cell doubling measured for 72 hrs by DAPI staining based analysis; assay type: functional
[11] = tested on: HOS; experiment: Anticancer activity against human HOS cells assessed as cell doubling measured for 72 hrs by DAPI staining based analysis; assay type: functional
[12] = tested on: NCI-H146; experiment: Anticancer activity against human NCI-H146 cells assessed as cell doubling measured for 72 hrs by DAPI staining based analysis; assay type: functional
[13] = tested on: NCI-H23; experiment: Anticancer activity against human NCI-H23 cells assessed as cell doubling measured for 72 hrs by DAPI staining based analysis; assay type: functional
[14] = tested on: BV-173; experiment: Anticancer activity against human BV-173 cells assessed as cell growth inhibition measured after 72 hrs by DAPI staining based analysis; assay type: functional; procedure, shortened: as §1
[15] = tested on: DLD-1; experiment: Anticancer activity against human DLD-1 cells assessed as cell doubling measured for 72 hrs by DAPI staining based analysis; assay type: functional
[16] = tested on: SW480; experiment: Anticancer activity against human SW480 cells assessed as cell growth inhibition measured after 72 hrs by DAPI staining based analysis; assay type: functional
[17] = tested on: SW480; experiment: Anticancer activity against human SW480 cells assessed as cell doubling measured for 72 hrs by DAPI staining based analysis; assay type: functional
[18] = tested on: C-4-II; experiment: Anticancer activity against human C-4-II cells assessed as cell growth inhibition measured after 72 hrs by DAPI staining based analysis; assay type: functional; procedure, shortened: as §1
[19] = tested on: NCI-H661; experiment: Anticancer activity against human NCI-H661 cells assessed as cell growth inhibition measured after 72 hrs by DAPI staining based analysis; assay type: functional
[20] = tested on: MX1; experiment: Anticancer activity against human MX1 cells assessed as cell growth inhibition measured after 72 hrs by DAPI staining based analysis; assay type: functional
[21] = tested on: NCI-H1299; experiment: Antitumor activity against human NCI-H1299 cells in xenograft model assessed as difference between median time to endpoint time of treated versus control group at 125 mg/kg; assay type: functional
[22] = tested on: SK-OV-3; experiment: Antitumor activity against human SK-OV-3 cells in xenograft model assessed as difference between median time to endpoint time of treated versus control group at 62.5 mg/kg; assay type: functional
[23] = target: Centromere protein E (Canis lupus familiaris, UniProt A0A8P0P634); experiment: Binding affinity to wild-type dog CENP-E assessed as inhibition constant
[24] = tested on: K562; experiment: Anticancer activity against human K562 cells assessed as cell growth inhibition measured after 72 hrs by DAPI staining based analysis; assay type: functional
[25] = tested on: OVCAR-5; experiment: Anticancer activity against human OVCAR-5 cells assessed as cell doubling measured for 72 hrs by DAPI staining based analysis; assay type: functional
[26] = Anticancer activity against human SW579 cells assessed as cell doubling measured for 72 hrs by DAPI staining based analysis; assay type: functional
[27] = tested on: PC-3; experiment: Anticancer activity against human PC-3 cells assessed as cell growth inhibition measured after 72 hrs by DAPI staining based analysis; assay type: functional
[28] = tested on: SJRH30; experiment: Anticancer activity against human SJRH30 cells assessed as cell doubling measured for 72 hrs by DAPI staining based analysis; assay type: functional
[29] = tested on: MCF7; experiment: Antitumor activity against human MCF7 cells in xenograft model assessed as difference between median time to endpoint time of treated versus control group at 62.5 mg/kg; assay type: functional
[30] = tested on: SNU-16; experiment: Anticancer activity against human SNU-16 cells assessed as cell doubling measured for 72 hrs by DAPI staining based analysis; assay type: functional
[31] = tested on: CAL-54; experiment: Anticancer activity against human CAL-54 cells assessed as cell doubling measured for 72 hrs by DAPI staining based analysis; assay type: functional
[32] = tested on: LNCaP; experiment: Anticancer activity against human LNCaP cells assessed as cell doubling measured for 72 hrs by DAPI staining based analysis; assay type: functional
[33] = tested on: A498; experiment: Anticancer activity against human A498 cells assessed as cell doubling measured for 72 hrs by DAPI staining based analysis; assay type: functional
[34] = tested on: 639-V; experiment: Anticancer activity against human 639-V cells assessed as cell growth inhibition measured after 72 hrs by DAPI staining based analysis; assay type: functional
Procedure, shortened: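 Cells were seeded and, after 24 h, DNA content was read as T0. Cells were then exposed to varying drug concentrations for a further 72 h (T72). Fixed cells were DAPI-stained and DNA content measured by automated imaging. T72 values were normalized to T0. GI50 is the concentration giving 50% growth inhibition between T0 and Ymax, obtained by curve fitting.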

[35] = tested on: NCI-H1299; experiment: Antitumor activity against human NCI-H1299 cells in xenograft model assessed as tumor growth delay at 62.5 mg/kg relative to control; assay type: functional
[36] = Anticancer activity against human C32TG cells assessed as cell growth inhibition measured after 72 hrs by DAPI staining based analysis; assay type: functional; procedure, shortened: as §1
[37] = tested on: M14; experiment: Anticancer activity against human M14 cells assessed as cell growth inhibition measured after 72 hrs by DAPI staining based analysis; assay type: functional
[38] = tested on: NCI-H295R; experiment: Anticancer activity against human NCI-H295R cells assessed as cell growth inhibition measured after 72 hrs by DAPI staining based analysis; assay type: functional
[39] = tested on: SK-MEL-28; experiment: Anticancer activity against human SK-MEL-28 cells assessed as cell growth inhibition measured after 72 hrs by DAPI staining based analysis; assay type: functional
[40] = tested on: HT-1376; experiment: Anticancer activity against human HT-1376 cells assessed as cell doubling measured for 72 hrs by DAPI staining based analysis; assay type: functional

Chain of Centromere-associated protein E (Q02224 whole entry I182L): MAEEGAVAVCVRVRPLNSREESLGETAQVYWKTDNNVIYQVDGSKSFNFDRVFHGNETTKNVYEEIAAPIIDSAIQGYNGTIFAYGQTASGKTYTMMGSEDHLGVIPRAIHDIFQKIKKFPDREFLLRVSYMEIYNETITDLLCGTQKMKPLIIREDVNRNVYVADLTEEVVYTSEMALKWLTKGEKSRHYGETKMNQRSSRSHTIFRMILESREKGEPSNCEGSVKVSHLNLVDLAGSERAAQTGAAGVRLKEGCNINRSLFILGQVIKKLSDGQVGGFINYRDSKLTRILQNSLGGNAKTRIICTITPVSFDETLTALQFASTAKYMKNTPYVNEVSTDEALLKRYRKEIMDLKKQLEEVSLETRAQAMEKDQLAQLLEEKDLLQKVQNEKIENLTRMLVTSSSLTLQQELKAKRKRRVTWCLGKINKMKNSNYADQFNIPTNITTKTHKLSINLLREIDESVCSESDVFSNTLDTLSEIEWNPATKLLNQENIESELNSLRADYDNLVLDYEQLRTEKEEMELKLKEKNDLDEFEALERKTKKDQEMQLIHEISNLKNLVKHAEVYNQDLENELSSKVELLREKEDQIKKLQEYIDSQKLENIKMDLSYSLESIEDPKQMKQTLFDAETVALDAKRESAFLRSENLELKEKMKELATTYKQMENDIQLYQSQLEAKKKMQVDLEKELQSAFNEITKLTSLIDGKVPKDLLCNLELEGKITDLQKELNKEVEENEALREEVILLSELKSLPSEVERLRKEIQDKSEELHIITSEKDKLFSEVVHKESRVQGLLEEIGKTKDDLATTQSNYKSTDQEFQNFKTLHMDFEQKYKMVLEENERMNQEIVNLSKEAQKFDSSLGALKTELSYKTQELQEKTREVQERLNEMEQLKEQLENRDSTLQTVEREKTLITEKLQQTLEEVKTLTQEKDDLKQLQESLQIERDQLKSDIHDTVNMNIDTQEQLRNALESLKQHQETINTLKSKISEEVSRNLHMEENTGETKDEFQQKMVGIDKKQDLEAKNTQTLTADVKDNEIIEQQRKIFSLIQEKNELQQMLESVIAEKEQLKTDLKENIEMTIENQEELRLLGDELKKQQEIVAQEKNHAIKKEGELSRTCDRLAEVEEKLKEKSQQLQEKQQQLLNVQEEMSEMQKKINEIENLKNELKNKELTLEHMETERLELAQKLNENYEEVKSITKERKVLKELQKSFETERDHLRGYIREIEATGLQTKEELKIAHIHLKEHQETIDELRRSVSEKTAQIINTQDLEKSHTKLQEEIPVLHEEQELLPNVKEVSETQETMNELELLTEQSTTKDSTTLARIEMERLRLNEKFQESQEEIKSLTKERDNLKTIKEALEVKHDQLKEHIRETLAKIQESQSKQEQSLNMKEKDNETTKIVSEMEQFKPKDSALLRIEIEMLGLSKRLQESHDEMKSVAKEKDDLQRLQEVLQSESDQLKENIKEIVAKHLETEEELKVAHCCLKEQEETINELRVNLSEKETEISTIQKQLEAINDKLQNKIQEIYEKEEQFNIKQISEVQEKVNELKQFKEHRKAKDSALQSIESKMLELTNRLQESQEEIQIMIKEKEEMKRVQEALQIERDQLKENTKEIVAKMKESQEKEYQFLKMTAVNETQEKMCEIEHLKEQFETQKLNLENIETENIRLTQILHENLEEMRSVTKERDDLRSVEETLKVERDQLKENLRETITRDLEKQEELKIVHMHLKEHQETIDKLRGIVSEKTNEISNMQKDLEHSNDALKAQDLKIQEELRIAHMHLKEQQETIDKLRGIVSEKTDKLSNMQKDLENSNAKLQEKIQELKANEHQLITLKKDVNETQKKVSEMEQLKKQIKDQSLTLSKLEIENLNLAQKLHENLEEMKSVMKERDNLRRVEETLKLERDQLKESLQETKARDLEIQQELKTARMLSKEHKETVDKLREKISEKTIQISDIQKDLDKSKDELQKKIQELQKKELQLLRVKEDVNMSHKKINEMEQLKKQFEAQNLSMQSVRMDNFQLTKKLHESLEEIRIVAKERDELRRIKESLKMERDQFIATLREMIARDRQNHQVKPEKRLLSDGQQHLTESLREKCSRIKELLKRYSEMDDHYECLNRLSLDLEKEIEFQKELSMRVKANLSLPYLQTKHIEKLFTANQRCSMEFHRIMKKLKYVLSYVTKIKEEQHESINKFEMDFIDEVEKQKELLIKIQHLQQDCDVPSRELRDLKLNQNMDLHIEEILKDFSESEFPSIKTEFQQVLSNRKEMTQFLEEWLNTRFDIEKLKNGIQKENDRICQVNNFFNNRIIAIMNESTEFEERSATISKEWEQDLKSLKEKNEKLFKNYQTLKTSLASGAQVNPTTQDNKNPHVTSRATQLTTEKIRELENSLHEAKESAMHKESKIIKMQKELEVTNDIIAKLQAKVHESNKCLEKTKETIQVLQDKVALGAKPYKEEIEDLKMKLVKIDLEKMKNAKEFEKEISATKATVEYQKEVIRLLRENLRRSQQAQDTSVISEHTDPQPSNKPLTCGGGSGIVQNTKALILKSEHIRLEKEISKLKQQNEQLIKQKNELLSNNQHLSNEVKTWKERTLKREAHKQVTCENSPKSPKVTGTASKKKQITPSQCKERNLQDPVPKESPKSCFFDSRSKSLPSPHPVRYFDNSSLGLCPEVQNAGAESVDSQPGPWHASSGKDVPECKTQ
Chain of Centromere protein E (A0A8P0P634 whole entry): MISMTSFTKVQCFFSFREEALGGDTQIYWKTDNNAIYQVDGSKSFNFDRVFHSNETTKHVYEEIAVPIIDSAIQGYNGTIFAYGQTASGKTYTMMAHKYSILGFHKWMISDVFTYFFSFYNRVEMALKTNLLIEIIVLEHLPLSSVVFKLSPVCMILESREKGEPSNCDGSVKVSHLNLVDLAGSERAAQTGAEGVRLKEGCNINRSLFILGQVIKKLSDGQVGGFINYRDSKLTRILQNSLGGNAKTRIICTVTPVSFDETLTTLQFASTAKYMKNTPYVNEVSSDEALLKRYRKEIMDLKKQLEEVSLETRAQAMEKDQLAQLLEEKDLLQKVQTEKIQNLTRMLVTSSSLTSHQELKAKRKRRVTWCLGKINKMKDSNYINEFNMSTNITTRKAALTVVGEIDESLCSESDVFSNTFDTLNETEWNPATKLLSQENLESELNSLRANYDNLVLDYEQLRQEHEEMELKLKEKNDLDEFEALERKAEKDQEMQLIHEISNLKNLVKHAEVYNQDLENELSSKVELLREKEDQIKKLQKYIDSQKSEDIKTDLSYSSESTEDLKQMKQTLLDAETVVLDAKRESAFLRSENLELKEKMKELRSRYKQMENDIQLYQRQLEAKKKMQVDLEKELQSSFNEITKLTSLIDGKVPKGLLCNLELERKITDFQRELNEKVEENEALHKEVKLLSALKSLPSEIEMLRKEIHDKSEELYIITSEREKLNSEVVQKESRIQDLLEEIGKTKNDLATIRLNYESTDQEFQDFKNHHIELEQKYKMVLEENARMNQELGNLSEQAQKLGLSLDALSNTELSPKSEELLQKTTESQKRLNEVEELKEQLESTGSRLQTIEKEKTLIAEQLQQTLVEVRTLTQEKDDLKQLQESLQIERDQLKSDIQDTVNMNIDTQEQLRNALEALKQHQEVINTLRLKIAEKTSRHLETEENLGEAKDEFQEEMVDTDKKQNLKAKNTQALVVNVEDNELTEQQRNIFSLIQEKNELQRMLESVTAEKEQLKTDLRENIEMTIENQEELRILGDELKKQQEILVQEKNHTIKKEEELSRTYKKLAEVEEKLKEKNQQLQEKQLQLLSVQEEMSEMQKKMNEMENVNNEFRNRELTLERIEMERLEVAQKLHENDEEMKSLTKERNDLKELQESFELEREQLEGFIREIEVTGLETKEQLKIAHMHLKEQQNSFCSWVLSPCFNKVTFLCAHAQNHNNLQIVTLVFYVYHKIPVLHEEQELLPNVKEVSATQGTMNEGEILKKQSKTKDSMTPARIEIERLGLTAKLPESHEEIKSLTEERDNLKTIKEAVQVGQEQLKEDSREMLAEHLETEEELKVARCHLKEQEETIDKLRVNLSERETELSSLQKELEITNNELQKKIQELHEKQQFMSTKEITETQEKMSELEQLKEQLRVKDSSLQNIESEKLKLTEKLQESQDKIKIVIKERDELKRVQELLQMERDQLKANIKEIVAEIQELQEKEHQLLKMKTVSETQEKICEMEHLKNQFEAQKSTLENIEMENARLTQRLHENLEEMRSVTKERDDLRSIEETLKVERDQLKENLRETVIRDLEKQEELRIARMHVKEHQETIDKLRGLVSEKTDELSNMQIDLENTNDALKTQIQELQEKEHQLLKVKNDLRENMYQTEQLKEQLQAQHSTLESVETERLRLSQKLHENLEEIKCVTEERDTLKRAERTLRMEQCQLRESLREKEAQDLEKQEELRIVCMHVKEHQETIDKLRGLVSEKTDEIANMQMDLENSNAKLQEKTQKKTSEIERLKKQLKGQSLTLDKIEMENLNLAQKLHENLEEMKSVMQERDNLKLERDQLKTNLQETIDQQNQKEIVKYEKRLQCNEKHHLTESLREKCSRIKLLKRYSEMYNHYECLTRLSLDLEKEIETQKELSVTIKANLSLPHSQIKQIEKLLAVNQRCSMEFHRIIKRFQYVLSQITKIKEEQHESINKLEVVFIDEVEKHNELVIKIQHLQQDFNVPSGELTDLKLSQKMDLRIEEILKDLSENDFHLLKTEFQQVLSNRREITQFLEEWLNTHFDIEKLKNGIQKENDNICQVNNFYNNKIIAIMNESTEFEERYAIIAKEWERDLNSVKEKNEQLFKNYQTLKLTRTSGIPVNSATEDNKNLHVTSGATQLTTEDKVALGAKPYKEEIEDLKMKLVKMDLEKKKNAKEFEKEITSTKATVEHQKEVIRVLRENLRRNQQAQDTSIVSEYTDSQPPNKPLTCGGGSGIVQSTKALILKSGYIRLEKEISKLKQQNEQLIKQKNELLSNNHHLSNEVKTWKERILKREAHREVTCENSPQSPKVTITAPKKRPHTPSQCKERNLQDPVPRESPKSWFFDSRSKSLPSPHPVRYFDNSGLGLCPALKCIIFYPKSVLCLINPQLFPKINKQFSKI

CC(C)Oc1ccc(C(=O)N[C@H](CNC(=O)CN(C)C)Cc2ccc(-c3cn4cccc([C@H](C)O)c4n3)cc2)cc1Cl [GSK-923295A]
GI50 [1]: 60 nM
GI50 [2]: 98 nM
Ki [3]: 14 nM
Activity [4]: 2.37
Activity [5]: 58%
Activity [6]: 1.43
GI50 [7]: 27 nM
GI50 [8]: 110 nM
Time [9]: >74 days
Activity [10]: 2.95
Activity [11]: 3.65
Activity [12]: 1.2
Activity [13]: 2.04
GI50 [14]: 56 nM
Activity [15]: 4.11
GI50 [16]: 33 nM
Activity [17]: 2.21
GI50 [18]: 46 nM
GI50 [19]: 22 nM
GI50 [20]: 30 nM
Time [21]: 16.8 days
Time [22]: 71.6 days
Ki [23]: 1.6 nM
GI50 [24]: 25 nM
Activity [25]: 2.84
Activity [26]: 1.41
GI50 [27]: 28 nM
Activity [28]: 2.12
Time [29]: 5.4 days
Activity [30]: 2.92
Activity [31]: 1.05
Activity [32]: 1.4
Activity [33]: 1.11
GI50 [34]: 27 nM
Activity [35]: 15%
GI50 [36]: 28 nM
GI50 [37]: 27 nM
GI50 [38]: 298 nM
GI50 [39]: 31 nM
Activity [40]: 1.74
